Data set [1] in a line: In vitro microsome stability assay. The data set is classed as in vitro ADME. As to conditions: rat, liver microsomes. On the technique in general: Liver microsomes are a subcellular fraction often used to study metabolism.
The subject of data set [2] is T. gondii type II Pru-LUC strain. Briefly: Murine infection model of toxoplasmosis. Conditions: 30 days post-infection, 5 mg/kg daily i.p. for 10 days. Type of data set: in vivo, mouse.
The test system of data set [3] is T. gondii 2F clone of the type I RH strain in HFF cells. Kind of data set: Inhibition of parasite growth in vitro in HFF monolayers. Type of data set: cell-based, Toxoplasma gondii.
Data set [4] addresses human calmodulin dependent kinase II alpha (αCaMKII) (Homo sapiens, UniProt Q9UQM7). Kind of data set: CaM Kinase II Assay CycLex kit. The data set is classed as biochemical. The method, boiled down:
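Human αCaMKII activity measured with a commercial CaM kinase II assay kit following the maker's recommendations. Test compound in serial dilutions; all samples run in triplicate. Data normalized and log-transformed, then fit by non-linear regression to a sigmoidal dose-response curve with variable slope to obtain IC50.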

Data set [5] addresses CDPK1 G128S (Toxoplasma gondii, UniProt Q9BJF5, G128S). Briefly: CDPK1 G128S mutant kinase assay, syntide-2 peptide ELISA. The data set is classed as biochemical.
In data set [6] the target is CDPK1 G128M (Toxoplasma gondii, UniProt Q9BJF5, G128M). Briefly: CDPK1 G128M mutant kinase assay, syntide-2 peptide ELISA. The data set is classed as biochemical. (An ELISA detects its analyte on a solid surface through an enzyme-linked reagent.)
Data set [7] has as its target CDPK1 G128A (Toxoplasma gondii, UniProt Q9BJF5, G128A). Briefly: CDPK1 G128A mutant kinase assay, syntide-2 peptide ELISA. The data set is classed as biochemical.
Data set [8] deals with CDPK1 G128T (Toxoplasma gondii, UniProt Q9BJF5, G128T). Kind of data set: CDPK1 G128T mutant kinase assay, syntide-2 peptide ELISA. Type of data set: biochemical.
In data set [9] the test system is T. gondii highly virulent RH strain. As to conditions: cited from earlier work.

Here are results for 13 compounds from article PMC3625458 (Journal of medicinal chemistry, 2013).

Entries after “also recorded” stand apart in the source; their conditions may differ. A value given as a limit tells only on which side of the number the result lay.

In data set [1], `CC(C)(C)n1nc(Cc2cccc(Br)c2)c2c(N)ncnc21` [Compound 4, 3-bromo-benzyl pyrazolo [3,4-d] pyrimidine] yielded a microsomal CLint greater than 350 µL/min/mg.
On the same count and under the same terms, next, `CC(C)n1nc(Cc2cc(F)cc(Cl)c2)c2c(N)ncnc21` [Compound 21]: greater than 350 µL/min/mg.
`CC(C)(C)n1nc(Cc2cc(F)cc(F)c2)c2c(N)ncnc21` [Compound 24]: the “brain tissue cyst burden in surviving mice” value (from here on “brain tissue cyst burden”) in data set [2] (5 mg/kg) is “much more potent and uniform protection; also recorded: most effective in reducing the chronic burden of CNS infection”.
Take `CC(C)(C)n1nc(Cc2cc(Cl)ccc2F)c2c(N)ncnc21` [Compound 10]: in [1], the microsomal CLint was 250 µL/min/mg.
`CC(C)n1nc(C(O)c2cccc(Cl)c2Cl)c2c(N)ncnc21` (centres unmarked) [Compound 25] showed a microsomal CLint in [1] of 68 µL/min/mg. Besides, the “activity against T. gondii” value in data set [3] is “inactive”.
As to `CC(C)n1nc(C(F)c2cccc(Cl)c2Cl)c2c(N)ncnc21` (centres unmarked) [Compound 26], the intrinsic clearance (microsomal CLint) in [1] is 107 µL/min/mg.
In data set [1], `CC(C)n1nc(Cc2cccc(Cl)c2Cl)c2c(N)ncnc21` [Compound 11] yielded a microsomal CLint of 190 µL/min/mg. Further, the “brain tissue cyst burden” value in data set [2] is listed as “considerable variation in the reduction of cyst numbers”.
As for `Cc1cccc(Cc2nn(C(C)(C)C)c3ncnc(N)c23)c1` [Compound 1, 3-methyl-benzyl pyrazolo [3,4-d] pyrimidine], the IC50 was greater than 10000 nM in data set [4]; 22.9 ± 7.5 nM in data set [5]; greater than 10000 nM in data set [6]; 13.7 ± 7.1 nM in data set [7]; 222 ± 43.7 nM in data set [8]. The “sensitivity of human CamKIIα” value in data set [4] (Phe gatekeeper) is on record as “completely resistant”. Also, in data set [1], the “microsome stability” value was “extremely unstable; also recorded: poor microsome stability”. In addition, the “shift in potency vs Gly gatekeeper” value in [5] (Gly to Ser) and in data set [7] (Gly to Ala) was 3-5 fold throughout. Further, the “sensitivity of Met gatekeeper TgCDPK1” value in [6] (Gly to Met) is on record as “completely insensitive”. Further, the “additional decrease in inhibition” value in data set [8] (Gly to Thr, relative to Ala or Ser) was determined as 10 fold.
Consider `CC(C)(C)n1nc(Cc2ccc(F)c(Cl)c2)c2c(N)ncnc21` [Compound 20], for which, in data set [1], the microsomal CLint is greater than 350 µL/min/mg.
As for `CC(C)(C)n1nc(Cc2cccc(Cl)c2)c2c(N)ncnc21` [Compound 3, 3-chloro-benzyl pyrazolo [3,4-d] pyrimidine], the “brain tissue cyst burden” value in [2] is “considerable variation in the reduction of cyst numbers”.
Turning to `CCc1nc(N)nc(N)c1-c1ccc(Cl)cc1` [pyrimethamine, reference compound], in [3] (4 h vs 24 h treatment, growth to 72 h), the “treatment time required to demonstrate potent inhibition of growth” value is on record as “at least 24 h”.
In the case of `CC(C)(C)n1nc(Cc2cccc3ccccc23)c2c(N)ncnc21` [Compound 6, 1-napthylmethyl-PP], the parasite burdens entry in [9] (10-fold higher doses, i.p. inoculation) is “modest reduction in parasite burdens”. Also, the “protection against lethal challenge” value in [9] (oral administration, RH strain) is “failed to protect”.
In the case of `CC(C)(C)n1nc(Cc2cccc(Cl)c2F)c2c(N)ncnc21` [Compound 18], the intrinsic clearance (microsomal CLint) in data set [1] is greater than 350 µL/min/mg.

What is called microsomal CLint is the capacity of the preparation to metabolise the compound, expressed as a volume cleared per time. High values mean rapid turnover, low ones slow turnover. Usually IC50 stands for the midpoint of a concentration-inhibition curve.
